Only some compounds are listed: those with a hit (about 3.5% of all), similar ones and a draw of the others.
PREPL inh – PREPL enzyme inhibitors, primary screen, biochemical, fluorescence polarization | AID 2751, 2010 | Prolyl endopeptidase-like (Homo sapiens), Q4J6C6 | inhibition, % at 5.96 µM | recombinant PREPL, fluorescence polarization activity-based probe | 320,000 tested, 0.68% active; in the data active = inhibition above about 43%;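 note: 0% = enzyme with DMSO and 100% = wells lacking enzyme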
Apaf1 inhib – inhibitors of human Apaf-1 apoptosome, primary screen, biochemical, DEVD-Rh110 fluorescence, uHTS. inhibition, % at 20 µM. Apoptotic protease-activating factor 1 (Homo sapiens), O14727. reconstituted apoptosome caspase-3 activity. 330,000 tested, 0.71% active; active = inhibition of at least 40% at 20 µM;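 note: plate controls were DMSO wells for no effect and DEVD-CHO caspase inhibitor wells for full effect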
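Assay system: Apoptosome proteins | Medium: pH 7.5 Hepes buffer with CHAPS, BSA, DTT | Also added: Cytochrome c and DEVD-Rh110 substrate | Times: 30 min plus 50 min, RT | Detection: Rhodamine 110 fluorescence at Ex 480/Em 540 nm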
PAFAH1B3 inh – PAFAH1B3 enzyme inhibitors, primary screen, biochemical, fluorescence polarization, human; Platelet-activating factor acetylhydrolase IB subunit alpha1 (Homo sapiens), Q15102; recombinant PAFAH1B3, FP-rhodamine probe; inhibition, % at 3.39 µM; 340,000 tested, 0.28% active; AID 492972, 2010;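 active = inhibition above the screen-wide average of all tested compounds plus 3 SD, cut at about 25% in these data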;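 note: 0% = enzyme with DMSO only and 100% = wells lacking PAFAH1B3 protein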
PAFAH2 inh – PAFAH2 enzyme inhibitors, primary screen, biochemical, fluorescence polarization, human; Platelet-activating factor acetylhydrolase 2, cytoplasmic (Homo sapiens), Q99487; recombinant PAFAH2, FP-rhodamine activity probe; inhibition, % at 3.39 µM; 340,000 tested, 0.99% active; AID 492956, 2010;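 active = inhibition above the mean over all tested compounds plus 3 SD, cut at about 30% in these data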;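 note: inhibitors block probe labeling of enzyme so polarization drops; 0% = enzyme with DMSO and 100% = wells lacking PAFAH2 protein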
PAFAH1B2 inh – PAFAH1B2 enzyme inhibitors, primary screen, biochemical, fluorescence polarization, human; 340,000 tested, 1.2% active; recombinant PAFAH1B2, FP-rhodamine activity probe; Platelet-activating factor acetylhydrolase IB subunit alpha2 (Homo sapiens), P68402; inhibition, % at 3.39 µM;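 active = inhibition above the mean of all tested compounds plus 3 SD, cut at about 24% in these data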;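 note: 0% = enzyme with DMSO and 100% = wells lacking PAFAH1B2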
pPAFAH inh – pPAFAH enzyme inhibitors, primary screen, biochemical, fluorescence polarization, human; recombinant pPAFAH, FP-rhodamine probe fluorescence polarization; inhibition, % at 3.39 µM; Platelet-activating factor acetylhydrolase (Homo sapiens), Q13093; AID 463082, 2010; 330,000 tested, 1.5% active;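 active = inhibition above the mean inhibition across the screen plus 3 SD, cut at about 25% in these data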;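 note: inhibitors block binding of the rhodamine activity-based probe so polarization drops; 0% = enzyme with DMSO and 100% = wells lacking pPAFAH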
PAFAH2 confirm – PAFAH2 enzyme inhibitors, confirmation, biochemical, fluorescence polarization, human. shares compounds with PAFAH2 inh. 2,300 tested, 65% active. AID 493030, 2011. recombinant PAFAH2, FP-rhodamine activity probe. inhibition, % at 3.39 µM;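 active = mean inhibition over three repeats above a set limit taken from the earlier primary screen, cut at about 30% in these data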;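 note: inhibitor blocks binding of rhodamine activity probe so polarization falls; 0% = enzyme with DMSO and 100% = wells lacking PAFAH2 protein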
* = called active by the depositor; nt = no result shown.

SMILES	PREPL inh	Apaf1 inhib	PAFAH1B3 inh	PAFAH2 inh	PAFAH1B2 inh	pPAFAH inh	PAFAH2 confirm
NS(=O)(=O)c1ccc(CCNC(=O)c2ccc(Cl)c(S(=O)(=O)NCc3ccco3)c2)cc1	34.4	-2.7	2.7	0.2	6.0	0.5	nt
COc1ccc(C)cc1NC(=O)c1sc2ncnc(N3CCN(c4ccccn4)CC3)c2c1C	-8.1	19.2	-4.9	1.4	1.0	2.5	nt
CCOc1ccc(C(=O)OCC(=O)NC(C)C)cc1	-11.8	-4.0	-0.3	55.4*	-0.9	2.2	42.8*
CCOC(=O)c1c(C)nc2c(c1-c1cc(OC)ccc1OC)C(=O)CC(C)(C)C2	12.7	1.7	-3.1	4.5	2.4	2.4	nt
NC(=O)CC[C@@H]1NC(=O)[C@H](CO)NC(=O)c2cc([N+](=O)[O-])cc(I)c2NCCCC[C@@H](C(N)=O)NC(=O)[C@H](Cc2ccc(O)cc2)NC1=O	-6.1	8.7	nt	nt	nt	-3.5	nt
COc1cc(/C=C/C(=O)OCC(=O)NCc2cccs2)ccc1OCC#N	5.0	-8.2	-2.0	52.6*	1.5	5.8	52.0*
COc1ccc(OCC(=O)NC2CCCCCCC2)cc1	15.8	-2.5	3.2	-6.5	3.3	1.3	nt
CCn1c(SC)nnc1C1CCCN(CC(=O)Nc2ccccc2N2CCOCC2)C1 (centres undefined)	8.4	9.0	7.0	2.7	0.8	-5.7	nt
COc1ccc(NC(=O)CN2C(=O)NC(C)(c3ccc4c(c3)OCCO4)C2=O)cc1S(N)(=O)=O (centres undefined)	14.0	-0.7	6.5	-11.8	-1.6	2.9	nt
Cc1ccc(CCNC(=O)C2CCCN(S(=O)(=O)N3CC(C)CC(C)C3)C2)cc1 (centres undefined)	13.7	2.4	3.4	2.8	8.3	4.1	nt
COc1cccc(/C=C/C(=O)OCC(=O)c2ccccc2)c1OC	11.5	6.2	10.7	57.6*	6.8	8.8	33.5*
O=C(COC(=O)/C=C/c1cccc(F)c1)NC1CC1	4.9	-11.0	3.1	34.2*	-0.3	-0.7	18.4
CCc1cc(=O)[nH]c(SCc2cccc3ccccc23)n1	-6.4	5.3	4.9	61.5*	6.7	2.5	51.4*
O=C(COC(=O)c1cccs1)NCC1CCCO1 (centres undefined)	1.8	-3.3	0.1	35.4*	2.9	4.7	15.6
Cc1nn(-c2ccccc2C(=O)O)c(=O)c2ccccc12	-5.7	-11.3	3.2	-10.1	2.1	5.5	nt
CCCCCCCCN1[C@@H](CC(=O)OCC)c2ccc(C(F)(F)F)cc2S1(=O)=O	11.8	17.0	7.8	-4.9	0.6	-0.9	nt
Nc1cc(=O)[nH]n1C1CCCCC1	15.2	0.5	-0.5	8.3	2.2	-4.2	nt
CC(=O)Nc1ccc(C(=O)OCC(=O)N(C)C2CCCCC2)cc1	8.6	2.2	-0.7	31.8*	2.5	-6.9	27.4
Cc1ccc(S(=O)(=O)N2CCOCC2)cc1NC(=O)COC(=O)c1ccc(Br)cc1	30.8	19.7	7.7	41.7*	-1.8	16.1	30.6*
COc1ccc(C)cc1NC(=O)COC(=O)c1c(C)noc1C	-0.6	-4.6	4.7	45.8*	-2.6	-1.3	-0.7
Cc1ccc(NCc2ccccc2O)c(C)c1	2.3	1.4	-0.6	-1.5	4.9	3.4	nt
c1ccc(CSc2nnc(-c3ccco3)n2Cc2ccco2)cc1	-6.0	16.8	0.0	8.3	5.0	9.5	nt
CCCN1CCC(=NNC(=O)c2ccc(Br)o2)CC1	-0.5	-27.7	-2.3	3.4	-2.3	3.3	nt
COc1ccc(Br)c(C(=O)OCC(=O)NC2CCCCCC2)c1	4.6	13.5	7.2	77.4*	-0.3	14.0	60.0*
O=C(c1ccccc1)n1ccc(-c2cccs2)n1	-5.4	-9.1	-2.0	43.3*	0.8	1.2	23.4

Screens: PubChem BioAssay, several laboratories
